The values that follow come from ChEMBL document CHEMBL1817578, “2-({6-[(3R)-3-amino-3-methylpiperidine-1-yl]-1,3-dimethyl-2,4-dioxo-1,2,3,4-tetrahydro-5H-pyrrolo[3,2-d]pyrimidine-5-yl}methyl)-4-fluorobenzonitrile (DSR-12727): a potent, orally active dipeptidyl peptidase IV inhibitor without mechanism-based inactivation of CYP3A” (Bioorg Med Chem, 2011).

Data set [1] can be described thus: AUC in Zucker fatty rat at 3 mg/kg, po after 3 hrs. The class given is ADME, organism-based. More on the design: time < 3 hr, dose 3 mg/kg, route oral. The conditions noted are these: plasma.
Another data set has as its target T1, Cytochrome P450 2A6 (Homo sapiens, UniProt P11509).
T1 sequence (P11509 whole entry): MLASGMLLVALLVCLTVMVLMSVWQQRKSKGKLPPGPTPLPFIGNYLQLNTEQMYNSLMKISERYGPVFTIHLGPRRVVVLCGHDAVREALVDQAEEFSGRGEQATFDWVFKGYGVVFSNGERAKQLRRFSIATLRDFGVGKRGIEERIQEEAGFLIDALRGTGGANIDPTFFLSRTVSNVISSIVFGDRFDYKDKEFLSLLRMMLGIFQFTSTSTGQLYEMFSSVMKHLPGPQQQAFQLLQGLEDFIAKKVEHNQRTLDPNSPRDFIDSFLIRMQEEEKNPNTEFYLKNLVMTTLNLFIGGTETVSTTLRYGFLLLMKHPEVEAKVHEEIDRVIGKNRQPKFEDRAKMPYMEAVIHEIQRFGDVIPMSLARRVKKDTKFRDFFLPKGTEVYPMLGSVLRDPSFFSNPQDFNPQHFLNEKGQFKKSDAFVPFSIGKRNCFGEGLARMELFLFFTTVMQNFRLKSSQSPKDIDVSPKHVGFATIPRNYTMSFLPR
Description: Inhibition of CYP2A6. The class given is ADME.

The next data set deals with Rattus norvegicus. The data set is described as follows: In vivo inhibition of DPP4 in Zucker fatty rat plasma assessed as AMC production at 3 mg/kg, po after 3 hrs by fluorescence microplate reader analysis. The class given is functional, organism-based. More on the design: dose 3 mg/kg. The essentials:
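Male Zucker fatty rats, 9 weeks old, fasted 24 h and kept fasted to 12 h post-dose; test compound solution given by oral gavage at 1.0 or 3.0 mg/kg. Blood sampled at -0.5 h and 0.25–24 h. Plasma DPP-4 measured as AMC release from Gly-Pro-MCA (100 µmol/L working solution), pH 7.8 HEPES buffer, Ex 380/Em 460 nm for 3 min, AMC calibration, duplicates; n = 4–5.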

Another data set addresses T2, Cytochrome P450 1A2 (Homo sapiens, UniProt P05177).
T2 sequence (P05177 whole entry): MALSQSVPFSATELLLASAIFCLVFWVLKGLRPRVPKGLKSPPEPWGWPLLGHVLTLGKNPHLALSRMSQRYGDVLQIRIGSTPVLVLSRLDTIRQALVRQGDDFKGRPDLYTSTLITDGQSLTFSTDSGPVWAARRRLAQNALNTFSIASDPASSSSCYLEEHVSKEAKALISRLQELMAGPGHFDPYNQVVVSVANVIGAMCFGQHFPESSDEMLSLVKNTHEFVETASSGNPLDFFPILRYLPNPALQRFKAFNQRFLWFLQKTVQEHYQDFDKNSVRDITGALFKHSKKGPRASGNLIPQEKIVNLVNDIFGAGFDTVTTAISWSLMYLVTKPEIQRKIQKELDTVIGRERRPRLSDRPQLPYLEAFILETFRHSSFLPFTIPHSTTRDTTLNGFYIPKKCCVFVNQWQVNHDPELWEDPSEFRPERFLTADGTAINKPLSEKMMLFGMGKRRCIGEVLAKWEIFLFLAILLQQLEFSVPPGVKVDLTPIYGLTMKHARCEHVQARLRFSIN
The data set is described as follows: Inhibition of CYP1A2. The class given is ADME.

A short description of data set [2]: Toxicity in rat assessed as organ toxicity after 2 weeks repeated dosage. It counts as organism-based. The conditions noted are these: in vivo. The essentials:
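2-week repeated-dose toxicity study; rats n = 5 per sex, monkeys n = 1 per sex.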

A short description of data set [3]: Oral bioavailability in monkey at 3 mg/kg, po. It counts as ADME, organism-based, Macaca mulatta. The conditions noted are these: rhesus monkey, in vivo.
A short description of data set [4]: Oral bioavailability in dog at 3 mg/kg, po. It counts as ADME, organism-based, Canis lupus familiaris. The conditions noted are these: in vivo.
A short description of data set [5]: Plasma protein binding in dog. The class given is ADME, cell-free, Canis lupus familiaris. The conditions noted are these: read-out: PPB (converted).
Data set [6] in a line: Cmax in rat at 3 mg/kg, po. It counts as ADME, organism-based. On the set-up: dose 3 mg/kg, route oral. The following applies: in vivo.
A short description of data set [7]: Oral bioavailability in rat at 3 mg/kg. The class given is ADME, organism-based. The conditions noted are these: in vivo.
The nature of data set [8]: Volume of distribution at steady state in monkey at 1 mg/kg, iv. The following applies: rhesus monkey, in vivo, read-out: Vdss. On the set-up: dose 1 mg/kg, route intravenous. The class given is ADME, organism-based, Macaca mulatta.
Data set [9] can be described thus: Half life in monkey at 3 mg/kg, po. The following applies: rhesus monkey, in vivo. On the set-up: dose 3 mg/kg, route oral. It counts as ADME, organism-based, Macaca mulatta.
The target in another data set is Xaa-Pro aminopeptidase 2 (Homo sapiens, UniProt O43895). The data set is described as follows: Inhibition of aminopeptidase P.
Data set [10] is described as follows: Clearance in rat at 1 mg/kg, iv. The class given is ADME, organism-based. On the set-up: dose 1 mg/kg, route intravenous. The following applies: in vivo.
The target in a further data set is T3, Prolyl endopeptidase FAP (Homo sapiens, UniProt Q12884).
T3 sequence (Q12884 whole entry): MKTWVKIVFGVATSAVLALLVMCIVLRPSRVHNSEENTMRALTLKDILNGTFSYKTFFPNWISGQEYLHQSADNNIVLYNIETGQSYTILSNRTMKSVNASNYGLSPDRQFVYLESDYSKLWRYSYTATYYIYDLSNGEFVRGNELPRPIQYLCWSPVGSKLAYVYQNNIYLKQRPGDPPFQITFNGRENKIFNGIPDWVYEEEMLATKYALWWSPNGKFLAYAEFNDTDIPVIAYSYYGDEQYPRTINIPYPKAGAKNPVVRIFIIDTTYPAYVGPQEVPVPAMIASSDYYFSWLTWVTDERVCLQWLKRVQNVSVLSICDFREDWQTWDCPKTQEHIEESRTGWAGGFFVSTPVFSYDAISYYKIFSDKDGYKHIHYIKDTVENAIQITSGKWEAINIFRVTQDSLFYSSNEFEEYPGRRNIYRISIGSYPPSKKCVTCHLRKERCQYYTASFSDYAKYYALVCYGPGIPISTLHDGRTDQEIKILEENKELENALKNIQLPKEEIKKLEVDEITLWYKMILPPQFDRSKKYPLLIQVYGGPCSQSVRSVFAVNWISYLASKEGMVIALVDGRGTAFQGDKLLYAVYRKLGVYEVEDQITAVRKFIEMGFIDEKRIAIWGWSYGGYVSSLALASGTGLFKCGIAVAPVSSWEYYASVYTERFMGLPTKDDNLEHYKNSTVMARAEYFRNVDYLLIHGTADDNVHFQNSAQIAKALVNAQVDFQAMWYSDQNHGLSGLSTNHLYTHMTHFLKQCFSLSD
The data set is described as follows: Inhibition of FAPalpha.

The nature of data set [11]: Plasma protein binding in monkey. The class given is ADME, cell-free, Macaca mulatta. The following applies: rhesus monkey, read-out: PPB (converted).
Data set [12] deals with T4, Muscarinic acetylcholine receptor M1 (Homo sapiens, UniProt P11229).
T4 sequence (P11229 whole entry): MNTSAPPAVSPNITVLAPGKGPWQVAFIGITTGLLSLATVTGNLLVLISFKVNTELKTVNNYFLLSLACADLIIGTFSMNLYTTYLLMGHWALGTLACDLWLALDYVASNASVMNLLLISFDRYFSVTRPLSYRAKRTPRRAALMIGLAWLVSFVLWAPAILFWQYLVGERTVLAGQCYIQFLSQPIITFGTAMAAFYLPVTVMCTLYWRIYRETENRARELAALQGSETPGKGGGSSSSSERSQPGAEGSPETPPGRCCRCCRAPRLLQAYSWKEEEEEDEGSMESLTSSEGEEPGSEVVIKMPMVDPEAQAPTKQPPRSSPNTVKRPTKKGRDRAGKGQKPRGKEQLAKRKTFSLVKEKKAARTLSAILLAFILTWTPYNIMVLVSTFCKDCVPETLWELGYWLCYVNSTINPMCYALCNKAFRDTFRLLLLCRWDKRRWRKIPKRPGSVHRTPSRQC
The data set is described as follows: Binding affinity to muscarinic receptor 1.

Active and inactive are the calls of the source. The calls are words filed in the database; no cut-off is given here.

Sequence of Xaa-Pro aminopeptidase 2 (O43895 whole entry): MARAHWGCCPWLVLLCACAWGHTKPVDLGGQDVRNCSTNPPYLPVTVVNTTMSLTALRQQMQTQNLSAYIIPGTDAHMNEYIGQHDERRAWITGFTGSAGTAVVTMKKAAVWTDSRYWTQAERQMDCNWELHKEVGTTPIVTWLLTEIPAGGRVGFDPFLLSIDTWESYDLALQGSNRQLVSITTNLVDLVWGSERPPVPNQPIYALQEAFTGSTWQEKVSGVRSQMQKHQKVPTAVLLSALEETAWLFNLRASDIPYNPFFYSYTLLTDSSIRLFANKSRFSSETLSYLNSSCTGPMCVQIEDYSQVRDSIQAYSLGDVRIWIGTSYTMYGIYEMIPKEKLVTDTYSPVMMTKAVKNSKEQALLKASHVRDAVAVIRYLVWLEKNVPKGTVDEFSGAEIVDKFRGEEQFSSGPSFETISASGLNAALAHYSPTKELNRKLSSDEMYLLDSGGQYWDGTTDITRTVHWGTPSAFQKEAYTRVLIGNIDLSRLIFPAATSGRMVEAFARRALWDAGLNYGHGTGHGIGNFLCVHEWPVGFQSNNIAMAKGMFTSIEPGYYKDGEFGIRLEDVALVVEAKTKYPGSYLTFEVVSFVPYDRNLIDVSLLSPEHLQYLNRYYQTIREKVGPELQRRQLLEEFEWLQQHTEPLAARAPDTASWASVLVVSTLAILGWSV

`Cn1c(=O)c2c(cc(N3CCC[C@@](C)(N)C3)n2Cc2cc(F)ccc2C#N)n(C)c1=O`: in data set [1], the AUC – broadly, concentration integrated over time – at 3 h was 2170 ng·h/mL. For the same molecule, the IC50 (usually the concentration that gives 50% inhibition) on Cytochrome P450 2A6 is more than 50 µM; on Cytochrome P450 1A2 it was more than 50 µM; against Xaa-Pro aminopeptidase 2, more than 50 µM; against Prolyl endopeptidase FAP, more than 50 µM; in [12] it was more than 10 µM. Besides, the inhibition entry in the data set with Rattus norvegicus is “Active”. In data set [2], the NOAEL (in general, the highest tested level that showed no adverse finding) at 336 h turned out to be 60 mg/kg/day. In addition, the bioavailability (as a rule, dose-corrected exposure relative to a reference, in per cent) in [3] came to 38%; in data set [4] it was 91%; in data set [7], 52%. Moreover, the fraction unbound was 0.41 in data set [5] and 0.31 in data set [11]. Moreover, the highest level in data set [6] (Cmax) was 76 ng/mL. Further, the Vd in [8] amounted to 10 L/kg. Besides, in [9], the half-life (in general, how long it takes for the measured level to halve) is 15 h. Moreover, the clearance (commonly a measure of how efficiently the substance is removed, as volume per time) in data set [10] turned out to be 40 mL/min/kg.
